Calls of active or inactive are those of the source. No cut-off for these calls is given here.
Legend:
HT-22 [1] = assay: Neuroprotective activity against glutamate-induced neuronal cell death in mouse HT22 cells assessed as increase in cell viability at 50 to 100 uM after 24 hrs by microscopy; type: functional, cell-based
[2] = target: Mitogen-activated protein kinase 1 and 3 (ERK2 and ERK1) (Mus musculus) (UniProt P63085+Q63844); assay: Inhibition of glutamate-induced ERK1/2 phosphorylation in mouse HT22 cells at 50 to 100 uM after 8 hrs by Western blot analysis; type: cell-based
Sequence of Mitogen-activated protein kinase 1 and 3 (ERK2 and ERK1) (Mus musculus) (P63085 whole entry, looked up): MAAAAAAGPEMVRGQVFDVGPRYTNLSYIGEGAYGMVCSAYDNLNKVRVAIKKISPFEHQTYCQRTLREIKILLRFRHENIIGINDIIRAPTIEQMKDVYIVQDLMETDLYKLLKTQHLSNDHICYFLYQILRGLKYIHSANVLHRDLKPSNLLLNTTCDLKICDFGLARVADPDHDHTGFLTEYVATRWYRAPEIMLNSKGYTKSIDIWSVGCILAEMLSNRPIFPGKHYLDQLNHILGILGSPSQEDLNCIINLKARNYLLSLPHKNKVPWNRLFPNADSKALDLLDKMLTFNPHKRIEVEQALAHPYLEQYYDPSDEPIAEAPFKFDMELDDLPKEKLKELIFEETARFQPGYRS
Sequence of Mitogen-activated protein kinase 1 and 3 (ERK2 and ERK1) (Mus musculus) (Q63844 whole entry, looked up): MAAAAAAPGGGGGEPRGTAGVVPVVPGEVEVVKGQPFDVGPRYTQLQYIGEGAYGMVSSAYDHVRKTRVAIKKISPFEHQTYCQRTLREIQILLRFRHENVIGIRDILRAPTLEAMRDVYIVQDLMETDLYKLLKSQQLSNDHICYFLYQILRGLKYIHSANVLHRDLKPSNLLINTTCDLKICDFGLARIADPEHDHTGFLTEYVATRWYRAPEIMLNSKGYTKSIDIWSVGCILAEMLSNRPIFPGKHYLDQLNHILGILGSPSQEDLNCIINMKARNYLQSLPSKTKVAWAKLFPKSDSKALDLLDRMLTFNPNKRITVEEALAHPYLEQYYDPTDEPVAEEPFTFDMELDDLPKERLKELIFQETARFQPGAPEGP
Procedure, shortened: (§1)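 Mouse hippocampal HT22 cells were grown in DMEM with 10% FBS and penicillin/streptomycin at 37 °C in 5% CO2. Cells were exposed to 5 mM glutamate plus 50 or 100 μM compound for 8 h, then lysed in RIPA buffer with protease inhibitors. Lysates were run on SDS-PAGE and transferred to PVDF. Membranes were blocked in 5% milk and probed for 1 h with p-/total ERK1/2, JNK, p38 and GAPDH antibodies. Chemiluminescent bands were quantified as fold of control; mean ± SEM.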

HT-22 [3] = assay: Inhibition of glutamate-induced intracellular calcium level in mouse HT22 cells at 50 uM after 8 hrs by Flu-4 AM probe based fluorescence microscopic analysis relative to control; type: functional
Procedure, shortened: (§2)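 HT22 mouse hippocampal cells (DMEM, 10% FBS, penicillin/streptomycin, 37 °C, 5% CO2) were seeded at 5 × 10^4 cells/well and co-treated with 5 mM glutamate and the test agent for 8 h. They were then loaded with 2 μM Fluo-4 AM and rinsed with phenol-red-free medium. Fluorescence images were quantified as fold change versus untreated control cells (mean ± SEM).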

[4] = target: MAP kinase p38 (Mus musculus) (UniProt P47811+O08911+Q9WUI1+Q9Z1B7); assay: Inhibition of glutamate-induced p38 phosphorylation in mouse HT22 cells at 50 to 100 uM after 8 hrs by Western blot analysis; type: cell-based; procedure, shortened: as §1
HT-22 [5] = assay: Neuroprotective activity against glutamate-induced apoptotic cell death in mouse HT22 cells at 50 to 100 uM after 10 hrs by Alexa fluor-488 annexin V/PI staining based cytometric analysis; type: functional
Procedure, shortened: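 HT22 cells were seeded at 2 × 10^5 per well and treated with 5 mM glutamate and 50 or 100 μM compound for 10 h. Cells were harvested, washed in PBS, and equal numbers were labelled with Alexa Fluor 488 annexin V in binding buffer for 20 min, then with propidium iodide. Cells were counted by image-based cytometry as % annexin V-positive; mean ± SEM.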

[6] = Antioxidant activity assessed as DPPH radical scavenging activity; type: functional
Mus musculus = species: Mus musculus; assay: Inhibition of glutamate-induced JNK phosphorylation in mouse HT22 cells at 50 to 100 uM after 8 hrs by Western blot analysis; type: cell-based; procedure, shortened: as §1
[7] = Antioxidant activity assessed as DPPH radical scavenging activity at 100 uM; type: functional
HT-22 [8] = assay: Inhibition of glutamate-induced intracellular ROS generation in mouse HT22 cells at 50 to 100 uM after 8 hrs by DCF-DA probe based fluorescence microscopic analysis; type: functional, cell-based
Procedure, shortened: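 HT22 cells were seeded at 1 × 10^4 per well in DMEM/10% FBS at 37 °C, 5% CO2. They were exposed to 5 mM glutamate with or without compound for 8 h, loaded with 10 μM DCF-DA for 30 min and washed three times with PBS. DCF fluorescence was read at ex 495/em 517 nm on a plate reader and expressed against control; images were taken by fluorescence microscopy. Mean ± SEM.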

HT-22 [9] = assay: Inhibition of glutamate-induced intracellular calcium level in mouse HT22 cells at 100 uM after 8 hrs by Flu-4 AM probe based fluorescence microscopic analysis relative to control; type: functional; procedure, shortened: as §2
HT-22 [10] = assay: Neuroprotective activity against glutamate-induced neuronal cell death in mouse HT22 cells assessed as increase in cell viability after 24 hrs by Ez-CyTox reagent based assay; type: functional
Procedure, shortened: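 HT22 cells (DMEM/10% FBS, 37 °C, 5% CO2) were plated at 1 × 10^4 per well and left to adhere for 24 h. Glutamate (5 mM final) was added together with compounds for 24 h. EZ-Cytox reagent was applied for 30 min and absorbance read at 450 nm. Viability is given as % of untreated live control; mean ± SEM.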

COc1cc(C)cc2c1C(=O)c1c(cc(O)c(O)c1O)C2=O
Activity (HT-22 [1]): Active
inhibition [2]: Active
fold change (FC) (HT-22 [3]): 1.4
inhibition [4]: Active
Activity (HT-22 [5]): Active
Activity [6]: Dose-dependent effect
IC50 [6]: 42.2 µM
inhibition (Mus musculus): Active
Activity [7]: 70%
inhibition (HT-22 [8]): Active
fold change (FC) (HT-22 [9]): 0.98
Activity (HT-22 [10]): Dose-dependent effect

— ChEMBL document CHEMBL4145583, “Neuroprotective Compound from an Endophytic Fungus, Colletotrichum sp. JS-0367” (J Nat Prod, 2018)
